Bioassay records: PubChem BioAssay, The Scripps Research Institute Molecular Screening Center
TDP2 inh: TDP2 (human) inhibition, absorbance primary screen; O95551; AID 720702; 370,000 compounds, 0.34% hits; inhibition, % at 12.8 µM; recombinant TDP2, T5PNP hydrolysis, p-nitrophenol absorbance 415 nm;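 active = inhibition above the mean of all tested compounds plus 3 SD, set per campaign, cut at about 25% in these data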;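 also: 0% = DMSO with enzyme and 100% = buffer with substrate but no TDP2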
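Test system: Human TDP2 enzyme | Reagent: 5 mM T5PNP | Compound dosing: 12.8 µM single point, 1% DMSO | Incubation: Enzyme reaction with compound for 2 h at 37 °C | Technique: p-Nitrophenol epi absorbance | Read-out: % inhibition relative to enzyme-containing and enzyme-free wells | Benchmarks: High control without enzyme, low control DMSO plus TDP2 | Replicates: Singlicate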
LEDGF integ inh: blocks HIV-1 LEDGF/p75-dependent DNA integration; TR-FRET IN-LEDGF/p75 DNA integration, Eu/Cy5; 370,000 compounds, 0.64% hits; inhibition, % at 3.7 µM;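 active = inhibition above the screen-wide mean plus 3 SD, cut at about 13% in these data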;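 also: signal is the Cy5 over europium emission ratio at 671 and 618 nm; 0% = plate median of compound wells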
UHRF1 MBD2 ctr: human UHRF1 methylated DNA binding inhibitors | Q96T88 | UHRF1 binding to methylated oligo, TR-FRET | inhibition, % at 4.4 µM | 370,000 compounds, 0.75% hits; in the data active = inhibition above about 21%;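 also: UHRF1 SRA domain binding a hemimethylated CpG hairpin DNA probe; 0% = median of test compound wells and 100% = reference inhibitor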
Target sequence (Q96T88 whole entry, looked up, the tested form may be a part): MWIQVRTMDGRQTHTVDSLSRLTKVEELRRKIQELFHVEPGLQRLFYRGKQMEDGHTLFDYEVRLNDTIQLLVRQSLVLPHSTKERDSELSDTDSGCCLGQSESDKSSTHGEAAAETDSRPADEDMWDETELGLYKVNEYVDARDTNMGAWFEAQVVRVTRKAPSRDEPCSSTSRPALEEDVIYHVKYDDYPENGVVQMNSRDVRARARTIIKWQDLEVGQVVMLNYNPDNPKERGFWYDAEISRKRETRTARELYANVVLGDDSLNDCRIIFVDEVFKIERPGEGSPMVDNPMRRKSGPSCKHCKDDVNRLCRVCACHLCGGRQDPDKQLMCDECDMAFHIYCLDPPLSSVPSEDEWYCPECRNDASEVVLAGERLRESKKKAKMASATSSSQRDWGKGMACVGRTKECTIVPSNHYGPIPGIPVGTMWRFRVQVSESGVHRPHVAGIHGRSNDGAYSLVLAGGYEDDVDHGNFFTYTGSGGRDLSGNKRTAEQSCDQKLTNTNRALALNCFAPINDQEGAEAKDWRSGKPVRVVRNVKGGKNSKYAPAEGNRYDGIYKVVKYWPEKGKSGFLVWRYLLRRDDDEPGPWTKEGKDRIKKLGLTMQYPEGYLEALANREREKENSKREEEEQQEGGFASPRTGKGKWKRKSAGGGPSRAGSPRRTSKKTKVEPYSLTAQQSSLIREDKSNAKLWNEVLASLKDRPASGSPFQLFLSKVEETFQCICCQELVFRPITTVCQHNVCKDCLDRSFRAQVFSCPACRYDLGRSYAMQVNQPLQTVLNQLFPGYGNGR
MBD2 DNA inh: inhibitors of human MBD2 binding to methylated oligonucleotide | Q9UBB5 | TR-FRET | inhibition, % at 4.4 µM | 370,000 compounds, 0.31% hits | AID 686964; in the data active = inhibition above about 13%
* marks the source's active call; other numbers are inactive results. Shown are actives, neighbours in structure and some others; about 1.6% of the full set was active somewhere.

SMILES	TDP2 inh	LEDGF integ inh	UHRF1 MBD2 ctr	MBD2 DNA inh
CSc1ccccc1NC(=O)CSc1n[nH]c(C)c1[N+](=O)[O-]	-4	-4	-3	1
COc1ccc(-c2nc3ccc(C)cn3c2Cc2ccsc2)cc1OC	-12	-3	22*	10
CCCNC(=O)c1nn2c(C(F)(F)F)cc(-c3ccccc3)nc2c1Br	-7	2	0	2
CCC(CC)C(=O)Nc1c2c(nn1-c1ccc(OC)cc1)CS(=O)C2 (stereo not given)	-22	0	39*	-3
COC(=O)c1ccc(C(=O)O)nc1	-8	6	22*	0
CNC(=O)CSc1nnc(-c2ccccc2)n1C	1	1	31*	-3
CCc1ccc(NS(=O)(=O)c2cc3c4c(c2)CCN4C(=O)CC3)cc1	-1	2	-1	2
COc1ccc(-c2noc(C(C)n3nc(C)c([N+](=O)[O-])c3C)n2)cc1OC (stereo not given)	4	-4	-3	4
Cc1ccc(-n2nc(C)c3c2OC(N)=C(C#N)C3c2ccoc2)cc1 (stereo not given)	9	1	-4	-7
CCSc1nnc(NC(=O)CSc2sc3c(O)cc(=O)[nH]c3c2C#N)s1	-1	-1	32*	11
Nc1cccc2[nH]c(C(F)(F)F)nc12	32*	8	2	-1
C=CCOc1cccc(C(=O)N2CCCC(Nc3ccc4c(c3)OCCO4)C2)c1 (stereo not given)	-3	-6	-2	0
Cc1ccc(/C=N/NC(=O)c2ccc(N(C)S(=O)(=O)c3ccccc3)cc2)cc1	6	-1	-1	-4
Brc1ccc(-c2cnc(-c3cccs3)o2)cc1	10	3	21*	7
CCOc1ccc2ccccc2c1/C=N/NC(=O)CNC(=O)Cc1ccccc1	-15	-1	23*	2
CC(=O)N1CCN(c2ccc(NCc3ccc(Br)o3)cc2)CC1	13	28*	-3	-5
Cc1cc(C)c(-c2c(O)c3cccnc3n(C)c2=O)c(C)c1	-2	-1	29*	-4
Cc1ccc(C(=O)N/C(=C/c2ccc(F)cc2)C(=O)NCc2ccncc2)cc1	-8	2	23*	3
CC1CCCC(NC(=O)COC(=O)c2ccc(S(=O)(=O)N3CCOCC3)cc2)C1C (stereo not given)	-3	-2	21*	12
O=C(COC(=O)c1cccc(S(=O)(=O)N2CCCCCC2)c1)NCc1ccc(Cl)cc1	7	-1	0	-7
COc1cccc(CC2(CO)CCCN(Cc3ccc(CN4CCCCC4)s3)C2)c1 (stereo not given)	2	-1	27*	2
O=C(COC(=O)/C=C/c1ccco1)NCc1ccccc1	-8	1	0	-4
O=C(O)CCc1ccc(-c2ccc(Br)cc2)n1-c1ccc(O)cc1	-14	4	1	2
CCN1C(=O)[C@@H]2[C@@H]3CN(S(=O)(=O)c4ccc(C)cc4)[C@@H](c4ccccc4)[C@@H]3C(=O)C[C@@H]2C1=O	3	0	-4	-2
COc1cccc(CN(Cc2cccnc2)S(=O)(=O)c2ccc(-n3cnnn3)c(C)c2)c1	-14	3	21*	4
SMILES	TDP2 inh	LEDGF integ inh	UHRF1 MBD2 ctr	MBD2 DNA inh
COc1ccccc1NC(=O)N1CCN(C)CC1	3	-4	34*	4
CCOc1ccccc1NC(=O)C1=C(C)NC(=O)NC1c1cccc(OC)c1OC (stereo not given)	-4	3	23*	10
CCCn1c2ccc(C)cc2c2nnc(SCCN3CCOCC3)nc21	-18	3	3	3
COC1=CC(=Cc2c(N)n3nc(CC(=O)N4CCCCC4)sc3nc2=O)C=C(OC)C1=O	-8	0	32*	12
CCN(CC)S(=O)(=O)c1cc(C(=O)Nc2ccccc2[N+](=O)[O-])ccc1Cl	0	0	22*	6
CCc1ccccc1-n1cnc2cc(C(=O)O)ccc21	3	0	2	-1
O=C(NC1CCN(Cc2ccccc2)CC1)c1ccccc1OCc1ccccc1	-15	6	-3	1
O=C(CNCC(=O)Nc1ccc(F)c(F)c1F)Nc1ccc(F)c(F)c1F	-29	4	-2	-8
CC(O)(CC(=O)CC(=O)c1ccccc1)c1ccccc1 (stereo not given)	-6	2	43*	0
CCN(CC1COc2ccccc2O1)S(=O)(=O)c1ccc(C)cc1 (stereo not given)	-11	4	26*	9
CC1(C)CC(=O)C2=C(C1)Nc1ccccc1NC2c1cc(Cl)ccc1O (stereo not given)	3	-5	2	1
O=C1NC(=S)SC1=C1CCCC1	2	8	21*	4
Cc1cccc(NC(=S)N(CCN(C)C)C(C)c2cccnc2)c1 (stereo not given)	-15	-2	7	-1
